Here are results for five molecules from ChEMBL document CHEMBL4825680, “Structure-based discovery of potent and selective small-molecule inhibitors targeting signal transducer and activator of transcription 3 (STAT3)” (Eur J Med Chem, 2021).

One series concerns MGC-803. The series can be described thus: Antiproliferative activity against human MGC-803 cells. The class given is functional, cell-based.
The nature of series [1]: Metabolic stability in human liver microsomes assessed as half life at 0.1 uM preincubated for 10 mins followed by NADPH addition and measured upto 60 mins by LC-MS/MS analysis. In kind it is ADME, Microsome. The following applies: time <=70 min. In a few lines: (§1)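 Microsomes at 0.33 mg/mL in 0.1 M Tris pH 7.4 with 5 mM MgCl2; compound final 0.1 μM (0.01% DMSO, 0.005% BSA). Preincubated 10 min at 37 °C, then started with 1 mM NADPH. Sampled at 0, 7, 17, 30 and 60 min and quenched with cold methanol. Centrifuged, then analysed by LC-MS/MS.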

Series [2] in a line: Metabolic stability in human liver microsomes assessed as clearance at 0.1 uM preincubated for 10 mins followed by NADPH addition and measured upto 60 mins by LC-MS/MS analysis. The class given is ADME, Microsome. The following applies: 1 h, time <=70 min. Summed up:
as §1

In a further series the test system is MDA-MB-231. The series can be described thus: Antiproliferative activity against human MDA-MB-231 cells. In kind it is functional, cell-based.
The subject of the next series is A549. Put plainly: Antiproliferative activity against human A549 cells. In kind it is functional, cell-based.
A short description of series [3]: Toxicity in NOD/SCID mouse xenografted with patient-derived breast cancer cells assessed as change in body weight at 5 to 15 mg/kg, ip administered once daily for 20 days. The following applies: in vivo, 480 h.
Series [4] can be described thus: Antitumor activity against patient-derived breast cancer cells xenografted in NOD/SCID mouse assessed as tumor growth inhibition at 15 mg/kg, ip administered once daily for 20 days. Conditions: Homo sapiens, Breast cancer cell line, 480 h, read-out: TGI.

Consider `COc1ccn2c(CC(=O)Nc3ccc4c(c3)S(=O)(=O)C=C4)c(-c3ccccc3)nc2c1`, for which the IC50 with MGC-803 worked out at 1 µM; in the series with MDA-MB-231 it was 1.2 µM; with A549, 0.6 µM. For the same molecule, in series [1], the half-life at 0.1 µM stood at 10.1 min. For the same molecule, in series [2], the CLH was found to be 208.4 mL/min/g.

As to `CN(CC(=O)N(Cc1ccc(C2CCCCC2)cc1)c1ccc(C(=O)O)c(O)c1)S(=O)(=O)c1c(F)c(F)c(F)c(F)c1F`, the IC50 with MGC-803 worked out at 5.6 µM; in the series with MDA-MB-231, 2 µM; with A549, 5 µM. In addition, the Activity entry in series [3] is “Non-Toxic”. For the same molecule, the inhibition in vivo at 15 mg/kg in series [4] is 63.6%.

Take `COc1ccn2c(CC(=O)Nc3ccc4c(c3)S(=O)(=O)C=C4)c(-c3ccc(C(F)(F)F)cc3)nc2c1`: the results for the IC50 with MGC-803, in the series with MDA-MB-231 and in the series with A549 were 0.4 µM, 0.7 µM and 0.4 µM, respectively. For the same molecule, the half-life at 0.1 µM in series [1] was found to be 4.4 min. In addition, in series [2], the CLH came out at 478 mL/min/g.

For the molecule `O=C(Nc1nnc(-c2ccco2)o1)c1cc(-c2ccccc2)nc2ccccc12`, the IC50 worked out at 7.43 µM in the series with MGC-803, 18.2 µM in the series with MDA-MB-231 and 11.6 µM in the series with A549. In addition, the Activity result in series [3] was “Non-Toxic”.

In the case of `O=C(NCc1ccc(C2CCCCC2)cc1)c1cc(-c2ccccc2)nc2cc(O)ccc12`, the half-maximal inhibitory concentration (IC50) was 14.6 µM in the series with MGC-803, 50 µM with MDA-MB-231 and 16.6 µM with A549.
